{
  "source": "ChEMBL document CHEMBL5724801",
  "about": "“EUbOPEN Chemogenomics Library - Multiplex” (2024)",
  "tested_on": "U2OS",
  "assay": "Multiplex assay against U2OS",
  "assay_type": "toxicity, cell-based",
  "details": "human",
  "outline": "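Per cents of healthy-nucleus cells form the tubulin, mitochondrial-mass and membrane-permeability phenotype values. Live cells were stained at seeding with Hoechst33342, BioTracker Green Microtubule Cytoskeleton Dye, MitoTracker Red and Annexin V Alexa Fluor 680. After compound addition they were imaged on a CQ1 microscope at 37°C and 5% CO2, and CellPathfinder machine-learning gating split them into Hoechst high-intensity objects or normal cells, normal cells into healthy, pyknosed or fragmented nuclei, and pyknosed cells into mitotic or apoptotic.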",
  "key": {"[1]": {"details": "12 h, 1 µM, compound concentration 1 uM"}, "[2]": {"details": "12 h, 10 µM, compound concentration 10 uM"}, "[3]": {"details": "24 h, 1 µM, compound concentration 1 uM"}, "[4]": {"details": "24 h, 10 µM, compound concentration 10 uM"}, "[5]": {"details": "48 h, 1 µM, compound concentration 1 uM"}, "[6]": {"details": "48 h, 10 µM, compound concentration 10 uM"}},
  "note": "“And” between values parts separate entries of the source, which are not always exact repeats. Equal values may be shown once.",
  "data": [
    {"smiles": "Oc1c(CN2CCN(c3ccccn3)CC2)cc(Cl)c2cccnc12", "values": [
      {"measurement": "Population Apoptotic (%)", "setting": "[1]", "result": "95% and 100%"},
      {"measurement": "Population Fragmented Nuclei (%)", "setting": "[1]", "result": "24% and 16%"},
      {"measurement": "Population Healthy Nuclei (%)", "setting": "[1]", "result": "64% and 78%"},
      {"measurement": "Population Hoechst High Intensity Objects (%)", "setting": "[1]", "result": 1, "unit": "%"},
      {"measurement": "Population Membrane Permeable-Phenotype (%)", "setting": "[1]", "result": "3% and 13%"},
      {"measurement": "Population Mitochondria Different-Phenotype (%)", "setting": "[1]", "result": "1% and 4%"},
      {"measurement": "Population Mitotic Cells (%)", "setting": "[1]", "result": "4% and 0%"},
      {"measurement": "Population Normal (%)", "setting": "[1]", "result": 98, "unit": "%"},
      {"measurement": "Population Pyknosed Nuclei (%)", "setting": "[1]", "result": "10% and 5%"},
      {"measurement": "Population Tubulin-Different-Phenotype (%)", "setting": "[1]", "result": "2% and 8%"},
      {"measurement": "Total Cell Count", "setting": "[1]", "result": "237 and 93"},
      {"measurement": "Population Apoptotic (%)", "setting": "[2]", "result": "84% and 87%"},
      {"measurement": "Population Fragmented Nuclei (%)", "setting": "[2]", "result": "31% and 18%"},
      {"measurement": "Population Healthy Nuclei (%)", "setting": "[2]", "result": "56% and 68%"},
      {"measurement": "Population Hoechst High Intensity Objects (%)", "setting": "[2]", "result": "2% and 1%"},
      {"measurement": "Population Membrane Permeable-Phenotype (%)", "setting": "[2]", "result": "12% and 6%"},
      {"measurement": "Population Mitochondria Different-Phenotype (%)", "setting": "[2]", "result": "28% and 35%"},
      {"measurement": "Population Mitotic Cells (%)", "setting": "[2]", "result": "15% and 12%"},
      {"measurement": "Population Normal (%)", "setting": "[2]", "result": "97% and 98%"},
      {"measurement": "Population Pyknosed Nuclei (%)", "setting": "[2]", "result": "11% and 13%"},
      {"measurement": "Population Tubulin-Different-Phenotype (%)", "setting": "[2]", "result": "8% and 11%"},
      {"measurement": "Total Cell Count", "setting": "[2]", "result": "229 and 118"},
      {"measurement": "Population Apoptotic (%)", "setting": "[3]", "result": "88% and 100%"},
      {"measurement": "Population Healthy Nuclei (%)", "setting": "[3]", "result": "64% and 87%"},
      {"measurement": "Population Hoechst High Intensity Objects (%)", "setting": "[3]", "result": 1, "unit": "%"},
      {"measurement": "Population Membrane Permeable-Phenotype (%)", "setting": "[3]", "result": "3% and 9%"},
      {"measurement": "Population Mitochondria Different-Phenotype (%)", "setting": "[3]", "result": "2% and 3%"},
      {"measurement": "Population Mitotic Cells (%)", "setting": "[3]", "result": "11% and 0%"},
      {"measurement": "Population Normal (%)", "setting": "[3]", "result": 98, "unit": "%"},
      {"measurement": "Population Pyknosed Nuclei (%)", "setting": "[3]", "result": "6% and 5%"},
      {"measurement": "Population Tubulin-Different-Phenotype (%)", "setting": "[3]", "result": "2% and 7%"},
      {"measurement": "Total Cell Count", "setting": "[3]", "result": "270 and 97"},
      {"measurement": "Population Apoptotic (%)", "setting": "[4]", "result": "90% and 100%"},
      {"measurement": "Population Fragmented Nuclei (%)", "setting": "[4]", "result": "27% and 29%"},
      {"measurement": "Population Healthy Nuclei (%)", "setting": "[4]", "result": "63% and 58%"},
      {"measurement": "Population Hoechst High Intensity Objects (%)", "setting": "[4]", "result": "4% and 3%"},
      {"measurement": "Population Membrane Permeable-Phenotype (%)", "setting": "[4]", "result": "10% and 9%"},
      {"measurement": "Population Mitochondria Different-Phenotype (%)", "setting": "[4]", "result": "14% and 40%"},
      {"measurement": "Population Mitotic Cells (%)", "setting": "[4]", "result": "9% and 0%"},
      {"measurement": "Population Normal (%)", "setting": "[4]", "result": "95% and 96%"},
      {"measurement": "Population Pyknosed Nuclei (%)", "setting": "[4]", "result": "9% and 12%"},
      {"measurement": "Population Tubulin-Different-Phenotype (%)", "setting": "[4]", "result": "7% and 6%"},
      {"measurement": "Total Cell Count", "setting": "[4]", "result": "238 and 127"},
      {"measurement": "Population Apoptotic (%)", "setting": "[5]", "result": "94% and 87%"},
      {"measurement": "Population Fragmented Nuclei (%)", "setting": "[5]", "result": "25% and 14%"},
      {"measurement": "Population Healthy Nuclei (%)", "setting": "[5]", "result": "67% and 77%"},
      {"measurement": "Population Hoechst High Intensity Objects (%)", "setting": "[5]", "result": "3% and 1%"},
      {"measurement": "Population Membrane Permeable-Phenotype (%)", "setting": "[5]", "result": "6% and 7%"},
      {"measurement": "Population Mitochondria Different-Phenotype (%)", "setting": "[5]", "result": "3% and 1%"},
      {"measurement": "Population Mitotic Cells (%)", "setting": "[5]", "result": "5% and 12%"},
      {"measurement": "Population Normal (%)", "setting": "[5]", "result": "96% and 98%"},
      {"measurement": "Population Pyknosed Nuclei (%)", "setting": "[5]", "result": 7, "unit": "%"},
      {"measurement": "Population Tubulin-Different-Phenotype (%)", "setting": "[5]", "result": "3% and 5%"},
      {"measurement": "Total Cell Count", "setting": "[5]", "result": "276 and 111"},
      {"measurement": "Population Apoptotic (%)", "setting": "[6]", "result": "96% and 100%"},
      {"measurement": "Population Fragmented Nuclei (%)", "setting": "[6]", "result": "32% and 38%"},
      {"measurement": "Population Healthy Nuclei (%)", "setting": "[6]", "result": "57% and 42%"},
      {"measurement": "Population Hoechst High Intensity Objects (%)", "setting": "[6]", "result": "2% and 4%"},
      {"measurement": "Population Membrane Permeable-Phenotype (%)", "setting": "[6]", "result": "11% and 12%"},
      {"measurement": "Population Mitochondria Different-Phenotype (%)", "setting": "[6]", "result": "19% and 41%"},
      {"measurement": "Population Mitotic Cells (%)", "setting": "[6]", "result": "3% and 0%"},
      {"measurement": "Population Normal (%)", "setting": "[6]", "result": "97% and 95%"},
      {"measurement": "Population Pyknosed Nuclei (%)", "setting": "[6]", "result": "10% and 19%"},
      {"measurement": "Population Tubulin-Different-Phenotype (%)", "setting": "[6]", "result": "7% and 8%"},
      {"measurement": "Total Cell Count", "setting": "[6]", "result": "275 and 144"}
    ]}
  ]
}
